In ChEMBL document CHEMBL3393048, “Discovery of potent cytotoxic ortho-aryl chalcones as new scaffold targeting tubulin and mitosis with affinity-based fluorescence” (J Med Chem, 2014):
Activity calls are given as the source filed them. The rule behind the calls is not given here.

Tests used:
A549 [1] = test: Antiproliferative activity against human A549 cells after 48 hrs by SRB method; type: functional, cell-based; conditions: A549, 48 h
In short: (§1)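 SRB assay. Cells in DMEM high glucose with 10% FBS were seeded at 5000/well and grown 24 h; a day-0 plate was fixed at that point. Compounds were added in triplicate for 48 h. Cells were fixed with TCA at 4 °C for 1 h, stained with 0.4% SRB, and the dye was solubilized in 10 mM Tris pH 10.4. OD was read at 515 nm with day-0 OD subtracted. IC50 came from nonlinear regression of dose–response curves from at least two independent experiments.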

MCF7 [2] = test: Antiproliferative activity against human MCF7 cells after 48 hrs by SRB method; type: functional, cell-based; conditions: MCF7, 48 h
In short: (§2)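 SRB assay. Cells in DMEM high glucose with 10% FBS were seeded at 5000/well and grown 24 h; a day-0 plate was fixed at that point. Compounds were added in triplicate for 48 h. IC50 came from nonlinear regression of dose–response curves from at least two independent experiments.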

HepG2 = test: Antiproliferative activity against human HepG2 cells after 48 hrs by SRB method; type: functional, cell-based; conditions: HepG2, 48 h; in short: as §2
SW480 = test: Antiproliferative activity against human SW480 cells after 48 hrs by SRB method; type: functional, cell-based; conditions: SW480, 48 h; in short: as §2
[3] = Antiproliferative activity against human CNE2 cells after 48 hrs by SRB method; type: functional, cell-based; conditions: CNE-2, 48 h; in short: as §2
Tubulin (Homo sapiens) = Tubulin (Homo sapiens) (UniProt P68371+Q9H4B7+P0DPH7+P68366+Q13509+Q71U36+P04350+Q3ZCM7+P07437+P68363+Q9BQE3+Q6PEY2+Q13885+Q9BVA1+Q9BUF5); test: Inhibition of tubulin polymerization (unknown origin) at 20 uM by DAPI staining-based fluorescence microscopy; type: protein-complex assay
A549 [4] = test: Antiproliferative activity against cis-platinum-resistant human A549 cells after 48 hrs by SRB method; type: functional, cell-based; conditions: A549, 48 h; in short: as §1
[5] = Antiproliferative activity against vincristine-resistant human HCT8 cells after 48 hrs by SRB method; type: functional, cell-based; conditions: HCT-8, 48 h; in short: as §1
A2780 [6] = test: Antiproliferative activity against taxol-resistant human A2780 cells after 48 hrs by SRB method; type: functional, cell-based; conditions: A2780, 48 h; in short: as §2
Tubulin = test: Inhibition of tubulin polymerization (unknown origin) by DAPI staining-based fluorescence microscopy; type: protein-complex assay, Homo sapiens
In short: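 Purified tubulin (99% pure; 20 μM as supplied) mixed with compound in general tubulin buffer (80 mM PIPES pH 6.9, 2.0 mM MgCl₂, 0.5 mM EGTA) with 1 mM GTP, 20% glycerol and DAPI reporter. Polymerization tracked kinetically at 37 °C as fluorescence rise (ex 360, em 450 nm). Duplicate wells per concentration. IC50 from at least two independent experiments.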

MCF7 [7] = test: Antiproliferative activity against doxorubicin-resistant human MCF7 cells after 48 hrs by SRB method; type: functional, cell-based; conditions: MCF7, 48 h; in short: as §2
[8] = Antiproliferative activity against human HCT8 cells after 48 hrs by SRB method; type: functional, cell-based; conditions: HCT-8, 48 h; in short: as §2
A2780 [9] = test: Antiproliferative activity against human A2780 cells after 48 hrs by SRB method; type: functional, cell-based; conditions: A2780, 48 h; in short: as §2
MCF7 [10] = test: Drug resistance index, ratio of IC50 for doxorubicin-resistant human MCF7 cells to IC50 for human MCF7 cells; type: functional
In short: (§3)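 Drug resistance index = IC50 in the resistant line / IC50 in its parental line. […] Pairs: A549/CDDP vs A549, MCF-7/DOX vs MCF-7, A2780/TAX vs A2780, HCT-8/VCT vs HCT-8.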

A2780 [11] = test: Drug resistance index, ratio of IC50 for taxol-resistant human A2780 cells to IC50 for human A2780 cells; type: functional; in short: as §3
[12] = Drug resistance index, ratio of IC50 for vincristine-resistant human HCT8 cells to IC50 for human HCT8 cells; type: functional, HCT-8; in short: as §3
A549 [13] = test: Drug resistance index, ratio of IC50 for cis-platinum-resistant human A549 cells to IC50 for human A549 cells; type: functional; in short: as §3

Compound | IC50 (A549 [1]) | IC50 (MCF7 [2]) | IC50 (HepG2) | IC50 (SW480) | IC50 [3] | inhibition (Tubulin (Homo sapiens)) | IC50 (A549 [4]) | IC50 [5] | IC50 (A2780 [6]) | IC50 (Tubulin) | IC50 (MCF7 [7]) | IC50 [8] | IC50 (A2780 [9]) | Ratio IC50 (MCF7 [10]) | Ratio IC50 (A2780 [11]) | Ratio IC50 [12] | Ratio IC50 (A549 [13])
Cc1ccc(/C=C/C(=O)c2ccccc2-c2ccc(F)cc2)o1 | 31 µM | 23 µM | 12 µM | 23 µM | 14 µM | – | – | – | – | – | – | – | – | – | – | – | –
COc1cccc(/C=C/C(=O)c2ccccc2-c2ccc(F)cc2)c1OC | 7.1 µM | 5.3 µM | 5 µM | 5.7 µM | 5.2 µM | Active | – | – | – | – | – | – | – | – | – | – | –
COc1ccc(C(=O)/C=C/c2ccccc2-c2ccc(F)cc2)cc1 | 8.2 µM | 8.8 µM | 6.3 µM | 8.4 µM | 9 µM | – | – | – | – | – | – | – | – | – | – | – | –
COc1cc(C(=O)/C=C/c2ccccc2-c2ccc(F)cc2)cc(OC)c1OC | 2.2 µM | 9.1 µM | 12 µM | 2.2 µM | 3.8 µM | – | – | – | – | – | – | – | – | – | – | – | –
O=C(/C=C/c1cccs1)c1ccccc1-c1ccc(F)cc1 | 12 µM | 9.5 µM | 6.2 µM | 16 µM | 5.9 µM | Active | – | – | – | – | – | – | – | – | – | – | –
COc1cccc2c1C(=O)c1c(O)c3c(c(O)c1C2=O)C[C@@](O)(C(=O)CO)C[C@@H]3O[C@H]1C[C@H](N)[C@H](O)[C@H](C)O1 [DOXORUBICIN] | – | – | – | – | – | – | 0.29 µM | 3.4 µM | 1.9 µM | – | – | – | – | – | – | – | –
O=C(/C=C/c1ccccc1-c1ccc(F)cc1)c1cccc(O)c1 | 6.9 µM | 9.3 µM | 4.2 µM | 8.7 µM | 7.3 µM | – | – | – | – | – | – | – | – | – | – | – | –
COc1ccc(C(=O)/C=C/c2ccccc2-c2ccc(F)nc2)cc1OC | 17 µM | 41 µM | 17 µM | 15 µM | 17 µM | – | – | – | – | – | – | – | – | – | – | – | –
COc1ccc(CNC(=O)c2ccccc2-c2ccc(F)cc2)cc1OC | > 50 µM | > 50 µM | > 50 µM | > 50 µM | > 50 µM | – | – | – | – | – | – | – | – | – | – | – | –
COc1ccc(/C=C/C(=O)c2ccccc2-c2cccc(F)c2)cc1 | 0.28 µM | 0.64 µM | 0.11 µM | 0.14 µM | 0.073 µM | – | 0.48 µM | 0.22 µM | 0.86 µM | 4 µM | 0.084 µM | 0.2 µM | 0.16 µM | 0.64 | 5.2 | 1.1 | 2.1
COc1ccc(C(=O)/C=C/c2ccccc2-c2ccc(F)cc2)cc1O | 0.94 µM | 0.56 µM | 0.19 µM | 0.34 µM | 0.75 µM | – | – | – | – | – | – | – | – | – | – | – | –
COc1ccc(C(=O)/C=C/c2ccccc2-c2ccc(F)nc2)cc1O | 3.2 µM | 2 µM | 1.8 µM | 1.6 µM | 2.1 µM | – | – | – | – | – | – | – | – | – | – | – | –
COc1ccc(/C=C/C(=O)c2ccccc2-c2cc(OC)c(OC)c(OC)c2)cc1O | 0.29 µM | 0.68 µM | 0.19 µM | 0.3 µM | 0.79 µM | – | 0.59 µM | 2 µM | 1.6 µM | 2.8 µM | 0.17 µM | 0.52 µM | 0.38 µM | 0.24 | 4.3 | 4 | 2
COc1ccc(/C=C/C(=O)c2ccccc2-c2cccc(F)c2)cc1OC | 0.33 µM | 1.2 µM | 0.15 µM | 0.16 µM | 0.65 µM | – | – | – | – | – | – | – | – | – | – | – | –
COc1ccc(OC)c(/C=C/C(=O)c2ccccc2-c2ccc(OC)c(OC)c2)c1 | 4.1 µM | 3.1 µM | 2.1 µM | 5.2 µM | 2.4 µM | Active | – | – | – | – | – | – | – | – | – | – | –
COc1ccc(/C=C/C(=O)c2ccccc2-c2ccc(F)cc2)cc1OC | 0.44 µM | 0.24 µM | 0.095 µM | 0.57 µM | 0.081 µM | – | – | – | – | – | – | – | – | – | – | – | –
